What was measured:
Pseudomonas aeruginosa [1] = assay: Binding affinity to Pseudomonas aeruginosa PA-IIL assessed as change in enthalpy by isothermal titration calorimetry
In short: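 Recombinant PAO1 LecB expressed in E. coli BL21(DE3), in TBS/Ca²⁺ pH 7.4. Ligand (500–1500 μM) titrated into 100 μM LecB at 25 °C with stirring: 19–39 injections, 240 s apart. First injection discarded. One-site binding model fit. Means from three independent titrations.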

Pseudomonas aeruginosa [2] = assay: Binding affinity to Pseudomonas aeruginosa PA-IIL assessed as change in entropy by isothermal titration calorimetry

deltaH (Pseudomonas aeruginosa [1]): -7.46 kcal/mol
TdeltaS (Pseudomonas aeruginosa [2]): 0.0717 kcal/mol
SMILES: C[C@@H]1O[C@H](O)[C@@H](O)[C@H](O)[C@@H]1O

From ChEMBL document CHEMBL5108077, “Discovery of N-β-l-Fucosyl Amides as High-Affinity Ligands for the Pseudomonas aeruginosa Lectin LecB” (J Med Chem, 2022)
